Source: PubChem
Compounds with a hit are over-represented: about 3.8% of the library has one in this group of screens.
KCNK3 inh – human KCNK3 channel inhibitors, primary screen, CHO cells, FluxOR thallium flux, B-score | Potassium channel subfamily K member 3 (Homo sapiens), O14649 | FluxOR fluorescence; stronger effect = lower value | B-score at 10 µM | 0.84% of 340,000 active;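 active = B-score under library mean minus 4 SD, starting fluorescence ratio at most library mean plus 5 SD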;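 note: more negative B-score means stronger inhibition of thallium flux through KCNK3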
KCNQ1 inh – inhibitors of human KCNQ1 channel, primary screen, cell-based, thallium flux, high-throughput; B-score at 10 µM; Potassium voltage-gated channel subfamily KQT member 1 (Homo sapiens), P51787; CHO-K1 KCNQ1, FluxOR thallium flux fluorescence; stronger effect = higher value; 1.3% of 310,000 active; AID 2642, 2010;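 active = compounds whose thallium flux B-score, printed positive for inhibition, exceeds three library SD while starting fluorescence stays within three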;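 note: channel opened by potassium depolarization with thallium stimulus after 20 min compound exposure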
Kir21 inh – inhibitors of mouse Kir2.1 inward-rectifier potassium channel. Inward rectifier potassium channel 2 (Mus musculus), P35561. HEK293-Kir2.1, FluxOR thallium flux fluorescence; stronger effect = lower value. B-score at 10 µM. 0.85% of 310,000 active. AID 1672, 2009;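 active = fluorescence ratio B-score at or below minus 3 SD of library scores, with starting-brightness B-score within 2 SD, cut at about -4.2 in these data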;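 note: channel flux triggered by added potassium and thallium sulfate stimulus; B-score of peak minus minimum fluorescence over baseline after thallium stimulus; more negative B-score means stronger Kir2.1 block with less thallium influx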
KCNK9 inh – KCNK9 potassium channel inhibitors, primary screen, HEK293 cells, thallium flux; Potassium channel subfamily K member 9 (Homo sapiens), Q9NPC2; AID 488922, 2010; 1.2% of 310,000 active; B-score at 10 µM; FluxOR thallium flux fluorescence; stronger effect = lower value;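 active = ratio B-score over 3 SD below the library mean, with starting fluorescence within 5 SD of its mean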;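 note: negative B-score means less thallium flux so channel inhibition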
hERG rescue – hERG rescue from dofetilide block, primary screen, cell-based, CHO-hERG, FluxOR thallium flux, dofetilide IC70 | Voltage-gated inwardly rectifying potassium channel KCNH2 (Homo sapiens), Q12809 | dofetilide IC70 present | activation (rescue from dofetilide block), less the hit threshold, % at 10 µM | 0.51% of 310,000 active | AID 1511, 2009;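 active = activation above the mean of controls blocked by dofetilide plus 5 SD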;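 note: thallium influx through hERG after potassium depolarization seen as dye fluorescence rise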
KCNQ1 pot – potentiators or activators of KCNQ1 channel, primary screen, cell-based, thallium flux, high-throughput; 0.35% of 310,000 active; CHO-K1 KCNQ1, thallium flux FluxOR fluorescence; stronger effect = higher value; B-score at 10 µM; Potassium voltage-gated channel subfamily KQT member 1 (Homo sapiens), P51787;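 active = fluorescence ratio B-score, a plate-corrected score, at least three library SD, with initial intensity B-score within 5 SD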
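System: Stable KCNQ1 CHO-K1 line | Incubation: 90 min dye loading and 20 min compound exposure, both at room temperature | Measure: Ratio B score | Medium: Assay buffer for compound exposure, DMSO matched across wells | Compound dosing: Single-concentration screen | Probe or stimulus: K+/Tl+ depolarizing stimulus | Measured by: Kinetic FluxOR fluorescence, 10 s baseline plus 110 s post-stimulus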
Starred values were filed as active, the others as inactive; i = inactive; / = no result shown.

SMILES	KCNK3 inh	KCNQ1 inh	Kir21 inh	KCNK9 inh	hERG rescue	KCNQ1 pot
COc1ccc2oc(C(=O)N3CCN(C/C=C/c4ccccc4)CC3)c(C)c2c1	i	/	/	/	/	/
CCCOc1cccc(-c2cc(C(=O)N/N=C/c3cccnc3)c3ccccc3n2)c1	i	9*	0.09	i	-30	i
O=C(CCc1nc(-c2ccccc2Cl)no1)Nc1cccnc1	i	i	0.75	i	-2	i
c1ccc(Nc2ncnc3sc4c(c23)CCC4)cc1	i	i	0.92	i	5.2*	i
CCN(CC)C(=S)NC(=O)c1ccc(OC)c(Br)c1	i	i	-0.04	i	3	8*
O=C(CCN=C1NS(=O)(=O)c2ccccc21)Nc1ccc(Cl)cc1F	i	/	/	/	/	/
O=C(Nc1ccccc1)c1ccccc1OS(=O)(=O)c1ccccc1	i	i	-0.7	i	-4	i
O=C(/C=C/c1cn(CC(O)CN2CCCCC2)c2ccccc12)c1cccs1 (stereo not given)	i	7*	-7.1	i	-31	i
Cc1ccc(-n2c(C)cc(C(=O)Cn3nc(C(=O)O)c4ccccc4c3=O)c2C)cc1	i	i	-2.6	i	-6	i
CCCOc1ccc(C(=O)NC(=S)NNC(=O)c2c(-c3ccccc3)noc2C)cc1	i	i	1.3	i	-12	15*
CCOC(=O)/C(=C\c1ccccc1)NC(=O)c1ccccc1	i	i	-1.6	i	-9	i
O=[N+]([O-])c1ccc(/C=C/C2=NN(c3ccccc3)C(c3ccco3)C2)o1 (stereo not given)	-9.7*	i	-0.88	i	-10	i
COC(=O)C1=C(C)N=c2s/c(=C/c3ccoc3)c(=O)n2C1c1ccccc1 (stereo not given)	i	9*	-1.2	i	-18	i
COc1ccccc1-c1ccc(SCc2ccc(F)cc2)nn1	i	i	-0.38	i	-12	i
O=C(CCNC(=O)C1CCN(S(=O)(=O)c2ccc(F)cc2)CC1)NCc1ccccc1	i	i	1.4	i	-8	i
Cc1ccc(NC(=S)NCCc2c[nH]c3ccccc23)c(C)c1	i	i	-7.3*	i	-9	i
O=C(CN1C(=O)NC2(CCCCC2)C1=O)Nc1ccc(Cl)cc1	i	/	/	/	/	/
CC(C)NC(=O)N1c2ccccc2Sc2ccccc21	i	i	0.16	i	-6	i
N#Cc1c(SCC(=O)O)nc(N2CCCCC2)c2c1CCCC2	i	i	2.4	i	-4	i
CCOc1ccc(CCNC(=O)COC(=O)c2cccc(S(=O)(=O)N3CCCCC3)c2)cc1OCC	i	i	0.17	-7.9*	-18	i
c1ccc(CNc2ncnc3sccc23)cc1	i	i	0.53	i	-15	i
Cc1ccc(C(C)NC(=S)NC2CCCCC2)cc1C (stereo not given)	i	i	-5.3*	i	6.2*	i
CC1COCC(C)N1C1=C(Cl)C(=O)c2ccccc2C1=O (stereo not given)	-10*	/	/	/	/	/
Cc1c(CCOC(=O)CC23CC4CC(CC(C4)C2)C3)sc[n+]1Cc1ccccc1	i	7*	-1.8	i	-17	i
O=C(COC(=O)c1cc([N+](=O)[O-])ccc1NCCO)Nc1cccnc1Cl	i	/	/	/	/	/
Cc1ccc2c(c1)[C@@H]1[C@H](CO2)[C@H](c2ccccc2)[C@]2(C)C(=O)N[C@H](C)C(=O)N12	i	/	/	/	/	/
CCCCCc1ccc(OCCCC[n+]2ccc(C)cc2)c(CCCCC)c1	i	11*	-9.1*	-7.2*	-27	i
O=C(NCc1cc(C(F)(F)F)cc(C(F)(F)F)c1)C1CC(c2ccc(C(F)(F)F)cc2)=NO1 (stereo not given)	i	i	0.56	i	-5	i
